Assay results taken from publication PMC7894400 (CPT: Pharmacometrics & Systems Pharmacology, 2021).
Several values for one entry are separate records, joined by “and”; a condition that tells them apart may be missing. Identical values can stand only once. Entries after “also recorded” stand apart in the source; their conditions may differ.

Legend:
[1] = cited from earlier work
[2] = cited from earlier work; remark: listed apart in the source
[3] = Population pharmacokinetic; assay type: in vivo, human
Procedure, shortened: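 Pooled plasma data from a phase I/II study in ALK+ or ROS1+ NSCLC (10–200 mg oral q.d. or 35–100 mg b.i.d.) plus six healthy-participant studies (100 mg oral doses; one study 50 mg i.v.). Nonlinear mixed effects, FOCEI; central/peripheral volumes, first-order ka, F; clearance time-varying from single-dose CLI to steady-state CLMX via induction rate constant; exponential between-subject effects; covariates include rabeprazole co-administration on ka and F.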

CYP3A and UGT1A4 = conditions: cited from earlier work
[4] = healthy volunteers, study B7461008
[5] = bootstrap mean, 1,000 resampled datasets
[6] = high BWT 91.3 kg (90th percentile), final PopPK model prediction
[7] = highest possible exposure at 100 mg q.d.: BWT 50 kg, BALB 3.2 mg/dL, no PPI use
[8] = low BWT 50 kg (10th percentile), final PopPK model prediction
[9] = lowest possible exposure at 100 mg q.d.: BWT 91.3 kg, BALB 4.6 mg/dL, PPI use

## C[C@H]1Oc2cc(cnc2N)-c2c(nn(C)c2C#N)CN(C)C(=O)c2ccc(F)cc21 [lorlatinib]
[1]; 150 mg q.d., dose escalation portion of Study B7461001
  dose-limiting toxicities: dose‐limiting toxicities were seen
[1]; Study B7461001, noncompartmental analysis
  steady-state lorlatinib CL versus dose: increased with increasing dose
[1]; phase I portion of B7461001, multiple dosing
  levels of CYP3A4 activity (urine 6-beta-hydroxy-cortisol/cortisol and plasma 4-beta-hydroxy-cholesterol/cholesterol ratios): initially increased with time following multiple dosing
[1]; phase I portion of B7461001
  accumulation after multiple dosing: less than expected
[2]
  effect of a high-fat meal on lorlatinib exposure: not to have a meaningful effect
[2]; [4]
  effect of PPI rabeprazole co-administration on lorlatinib AUCinf: no effect; also recorded: without changing
  reduction of lorlatinib Cmax by co-administration of the PPI rabeprazole: ~ 30% and 30%
[3]; 10 mg q.d. lorlatinib
  lower CL (initial and time-varying induced) compared with 100 mg q.d.: 12.4%
[3]; 200 mg q.d. lorlatinib
  higher CL (initial and time-varying induced) compared with 100 mg q.d.: 13.8%
[3]; PPI use
  decrease in ka relative to a typical patient without PPI use: 67.5%
[3]; [5]
  θ CLMX: 14.584 L/h
  θ D1: 1.149 h
  θ F: 0.764
  θ IND: 0.027
  θ PPI on ka: −0.664
  θ Q: 22.491 L/h
  θ V2: 120.618 L
  θ V3: 156.640 L
  θ ka: 3.128 h⁻¹
  ωFωCL: -0.005
  ωV2ωV3: −0.017
  ω^2 F: 0.023
  ω^2 V2: 0.085
  ω^2 V3: 0.099
  ω^2 ka: 2.345
[3]; final PopPK model
  increase in CL with every unit of BALB over 4 mg/dL: 6.68%
[3]; final PopPK model estimate
  θ BALB on CL (covariate effect of baseline albumin): 0.067
  θ D1, zero-order duration of absorption: 1.15 h and 1.148 h
  θ PPI on ka (covariate effect of proton pump inhibitor use): –0.675
  θ TDOSE on CL (covariate effect of total daily dose): 0.001
  θ WNCL on CL (covariate effect of standardized creatinine clearance): 0.235
  ωFωCL (IIV covariance): -0.006
  ωV2ωV3 (IIV covariance): −0.017
  ω^2 F (IIV): 0.022
  ω^2 V2 (IIV): 0.086
  ω^2 V3 (IIV): 0.101
  ω^2 ka (IIV): 2.329
[3]; final PopPK model estimate, no PPI use
  θ ka, first-order absorption rate constant: 3.1 h⁻¹ and 3.11 h⁻¹ and 3.113 h⁻¹
[3]; final PopPK model estimate, unit not given
  θ IND, rate constant of induction: 0.0199 and 0.020
[3]; high BALB 4.6 mg/dL (90th percentile)
  increase in CL compared with the typical patient (BALB 4 mg/dL): 4%
[3]; [6]
  increase in CL relative to the typical patient: 22%
  increase in V2 relative to the typical patient: 30.4%
[3]; [7]
  change in ka compared with a typical patient: unchanged
  decrease in CL compared with a typical patient: 26.5%
  decrease in V2 compared with a typical patient: 28.6%
[3]; human, plasma, oral
  bioavailability: 75.9%
[3]; [8]
  reduction in CL relative to a typical patient: 22.3%
  reduction in V2 relative to a typical patient: 28.6%
[3]; [9]
  decrease in ka compared with a typical patient: 67.5%
  increase in CL compared with a typical patient: 26.9%
  increase in V2 compared with a typical patient: 30.4%
CYP3A and UGT1A4
  metabolizing enzymes: metabolized primarily by cytochrome P450 (CYP)3A and UGT1A4, and to a lesser extent by CYP2C8, CYP2C19, CYP3A5, and UGT1A3
